p97 inhibitor: human p97 ATPase inhibition | P55072 | recombinant p97 ATPase, Kinase-Glo ATP luminescence, 3 h | inhibition, % at 8 µM | 0.42% of 220,000 active | AID 1481; in the data active = inhibition above about 15%;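 note: 0% = DMSO vehicle and 100% = wells lacking enzyme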
KCC2 mod: modulators of human KCC2 chloride dependent transport. KCC2 cells, thallium flux FluoZin-2 fluorescence. 2.2% of 190,000 active. Q9H2X9. B-score of Tl+ flux slope (higher = more flux/activation; lower = inhibition) at 10 µM;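 active = thallium flux slope and its plate-corrected score both differing from the plate sample mean at a set confidence after two filtering rounds, in either direction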;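 note: slope of fluorescence scaled to starting intensity during 10 to 20 s after thallium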
PKD1 inh: PKD1 (human) kinase inhibition; AID 797; inhibition, % (test concentration not listed); 0.056% of 200,000 active; PKD1 kinase fluorescence polarization assay; Q15139; in the data active = inhibition above about 50%
Target sequence (Q15139 whole entry, looked up): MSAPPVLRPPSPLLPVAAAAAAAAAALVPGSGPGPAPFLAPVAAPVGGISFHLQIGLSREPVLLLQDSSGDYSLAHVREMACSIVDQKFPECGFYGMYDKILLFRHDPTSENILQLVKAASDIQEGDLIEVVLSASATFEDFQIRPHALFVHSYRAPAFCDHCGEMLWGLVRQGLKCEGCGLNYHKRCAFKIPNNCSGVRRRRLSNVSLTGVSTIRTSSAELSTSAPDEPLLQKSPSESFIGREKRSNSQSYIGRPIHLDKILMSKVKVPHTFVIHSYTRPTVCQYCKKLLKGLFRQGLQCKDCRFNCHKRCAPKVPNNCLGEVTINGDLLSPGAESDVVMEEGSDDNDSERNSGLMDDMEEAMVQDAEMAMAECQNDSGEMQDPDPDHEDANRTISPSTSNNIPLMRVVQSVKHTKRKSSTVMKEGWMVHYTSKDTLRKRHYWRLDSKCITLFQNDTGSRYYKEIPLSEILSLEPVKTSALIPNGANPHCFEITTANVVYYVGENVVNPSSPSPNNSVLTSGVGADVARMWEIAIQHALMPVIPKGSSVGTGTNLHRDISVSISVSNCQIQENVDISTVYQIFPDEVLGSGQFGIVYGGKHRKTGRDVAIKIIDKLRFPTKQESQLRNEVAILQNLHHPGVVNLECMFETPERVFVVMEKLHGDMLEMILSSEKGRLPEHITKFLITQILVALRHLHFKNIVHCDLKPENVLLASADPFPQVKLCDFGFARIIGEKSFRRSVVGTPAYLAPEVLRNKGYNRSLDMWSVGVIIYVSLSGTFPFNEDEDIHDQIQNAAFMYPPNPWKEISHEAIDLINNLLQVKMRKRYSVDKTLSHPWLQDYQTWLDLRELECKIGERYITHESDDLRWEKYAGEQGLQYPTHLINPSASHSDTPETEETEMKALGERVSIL
MDM2 E3 inh: blocks human Mdm2 ubiquitin ligase activity; Q00987; cell-based MDM2 ubiquitination luciferase reporter, 2 h; 0 = plate control, 100 = twice control, blank-subtracted; signal enhancement, % at 5 µM; 0.11% of 210,000 active; AID 1230;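 active = signal enhancement of 30% or more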;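 note: luminescence tracks abundance of the self-degrading MDM2-luciferase fusion protein; higher signal means inhibition of MDM2 E3 ligase activity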
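Assay system: stable mammalian line carrying autodegrading MDM2–luciferase fusion reporter; Input: 2000 cells in each well; Compound dosing: single-point 5 µM; Schedule: 2 h compound exposure at 37 °C; Signal: SteadyLite luciferase luminescence after 15 min room-temperature reagent incubation; Evaluation: % luminescence enhancement versus blank-corrected plate control mean; Benchmarks: plate controls and plate blanks.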
ROMK primary: human ROMK K+ channel modulation, primary screen; AID 1918; 2% of 130,000 active; B-score at 10 µM; Tet-inducible ROMK, thallium flux fluorescence; actives lie on both sides;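 active = signal ratio slope over the read window, or its plate-corrected B-score, at least 3 SD from the plate mean, either direction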;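 note: B-score of the F/F0 ratio slope over 7 to 12 s after thallium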
DTT redox prof: compounds producing H2O2 with reducing agent – biochemical, NIH compound library profiling, artefact control for MLSCN library redox annotation, primary screen; DTT-dependent redox cycling H2O2, phenol red/HRP absorbance; 100% = 100 µM peroxide control, 0% = buffer; activation, % at 10 µM; 0.03% of 200,000 active; AID 878;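 active = activation of at least 50% relative to the plate's high and low controls in the primary single-dose screen; inactive = activation below 50%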;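 note: compound incubated with DTT at 0.8 mM final as the reducing agent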
KCC2 sec1: KCC2 (human) modulation, secondary assay. HEK293-KCC2, thallium flux, FluoZin2 fluorescence; active compounds read high. normalised thallium flux (F/F0 slope) at 10 µM. AID 1713. shares compounds with KCC2 mod. 15% of 3,700 active;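 active = thallium flux slope above the same plate's solvent-only control mean plus 3 SD; inconclusive = the two replicate wells disagree; inactive = no significant difference from solvent-only control wells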
KCC2 bumet counter: thallium flux persisting under bumetanide in KCC2 cells, counter-screen secondary assay. shares compounds with KCC2 mod. HEK293-KCC2 + bumetanide/ouabain, thallium flux FluoZin2; active compounds read high. normalized thallium flux at 10 µM. 49% of 3,700 active;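 active = thallium entry rate above the same plate's blocked-transporter control wells by more than 3 SD; inconclusive = the two repeat wells disagree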;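 note: raw slope of fluorescence over initial fluorescence between 10 and 20 s after thallium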
KCC2 secondary2: confirmation of human KCC2 transport modulators; 23% of 3,700 active; shares compounds with KCC2 mod; normalized thallium flux at 10 µM; HEK293-KCC2, thallium flux FluoZin2 fluorescence; actives lie on both sides; F/F0 rise rate, 10–20 s post-thallium; AID 1715;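 active = thallium flux slope more than 3 SD above or below the plate's solvent-only control mean, mostly below; inconclusive = the two repeat wells disagreed; inactive = no significant shift from solvent-only controls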;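 note: raw slope with 0.1% DMSO as baseline and bumetanide as block control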
HEK counter1: acts in parental HEK cells, KCC2 counter-screen; 46% of 3,700 active; shares compounds with KCC2 mod; thallium flux rate (normalised fluorescence) at 10 µM; AID 1716; HEK293 parental cells, thallium flux FluoZin2, ouabain; baseline-ratio fluorescence slope, 10–20 s after thallium;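 active = thallium flux rate significantly above the same plate's solvent-only control wells, beyond their mean plus 3 SD; inconclusive = the two replicate wells gave conflicting results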
KCC2 ouabain: confirmation of human KCC2 modulators with ouabain; shares compounds with KCC2 mod; 48% of 3,700 active; HEK293-KCC2, thallium flux FluoZin2 fluorescence; bidirectional: low = inhibitor, high = activator; raw Tl+ flux slope (below DMSO = inhibition, above = activation) at 10 µM;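 active = thallium flux slope beyond 3 SD from same-plate DMSO control mean in most replicates, usually higher, sometimes lower; inconclusive = repeat tests gave conflicting results; inactive = no significant difference from controls in most replicates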;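 note: slope of initial-normalized fluorescence between seconds 10 and 20 after thallium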
HEK counter2: parental HEK flux effect, counter-screen 2 | HEK293 parental, thallium flux FluoZin-2 fluorescence slope | thallium flux slope at 10 µM | 33% of 3,700 active | shares compounds with KCC2 mod;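 active = thallium flux slope above the same plate's solvent-control mean plus 3 SD in both duplicate wells; inconclusive = duplicate wells that disagreed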;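 note: run without ouabain in cells lacking the KCC2 cotransporter; slope of fluorescence scaled to its starting value between 10 and 20 s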
* = called active by the depositor; ? = inconclusive; · = not tested or not shown. In the library only some 3.4% were active in any assay of this set; here they are far more common.

SMILES	p97 inhibitor	KCC2 mod	PKD1 inh	MDM2 E3 inh	ROMK primary	DTT redox prof	KCC2 sec1	KCC2 bumet counter	KCC2 secondary2	HEK counter1	KCC2 ouabain	HEK counter2
COc1ccc([N+](=O)[O-])cc1NC1CCCCC1	-0.5	0.0532	-1.0	9.1	·	1.9	·	·	·	·	·	·
O=C(CSc1nnc(-c2ccco2)n1Cc1ccccc1)c1ccccc1	-11.8	-8.24*	-10.4	-23.4	·	0.3	0.0066	0.00473	?	?	0.0154*	0.0103
COC(=O)N/N=C/c1cc(C)n(-c2ccccc2)c1C	-6.2	0.881	-1.2	-11.8	0.861	-0.5	·	·	·	·	·	·
COCc1cc(C)nc(OCC(=O)N/N=C/c2ccc(-c3cc([N+](=O)[O-])ccc3Cl)o2)c1C#N	2.3	6.77*	-4.4	1.3	-0.627	-0.7	0.00717	0.0155*	0.0354	0.0238*	0.0274*	0.021*
OC(CSc1c(Cl)cccc1Cl)CN1CCN(c2ccccc2F)CC1 (centres undefined)	2.0	0.146	-4.5	2.5	·	-4.0	·	·	·	·	·	·
Nc1nnnn1/N=C\c1ccc(Cl)c([N+](=O)[O-])c1	1.7	2.25	-2.2	-0.5	·	-6.8	·	·	·	·	·	·
C/C(=N\NC(=O)c1cc(-c2cccs2)nc2ccccc12)c1ccccn1	-1.7	16.8*	4.9	-4.8	0.767	-2.5	0.0149*	0.0436*	0.036	0.0604*	0.0446*	?
O=C(CCc1nnc(COc2ccccc2)o1)NCc1ccccc1C(F)(F)F	0.6	-3.19*	1.0	7.6	-0.108	0.1	0.00739	0.00627	0.0359	0.00389	0.0167*	0.0109
CCc1ccc(NC(=O)CN(c2ccccc2)S(=O)(=O)N(C)C)cc1	-2.7	-0.594	6.4	-11.4	-0.22	0.1	·	·	·	·	·	·
O=C1CCCc2c1nc(-c1ccc([N+](=O)[O-])cc1)n2O	7.8	0.653	·	-32.1	-0.501	·	·	·	·	·	·	·
O=[N+]([O-])c1c(NCCCO)cc(Sc2nc3ccccc3s2)c2nonc12	5.6	3.21*	-5.2	-3.0	·	-3.3	0.00643	0.0188*	0.0328	0.0129*	?	0.0156*
O=C(C1CCN(S(=O)(=O)c2cccs2)CC1)N1CCc2ccccc2C1	-1.3	-4.11*	7.2	-16.0	·	0.3	0.00569	0.00461	0.0236*	0.00732	0.0176*	0.00991
CC(C)(C)C(=O)/C=c1\[nH]c(=O)/c(=C\c2ccc(F)cc2)s1	-2.0	·	-8.2	-10.3	-0.199	-0.1	·	·	·	·	·	·
CNCc1ccccc1Sc1cccc2ccccc12	7.5	-0.346	-0.3	-2.6	·	0.0	·	·	·	·	·	·
Cc1ccc(CNC(=O)CCCc2ccccc2)cc1	1.8	·	-10.0	2.8	·	0.0	·	·	·	·	·	·
CC(C)n1c(-c2ccc(N(C)C)cc2)nc2ccccc21	-4.0	-3.32*	-1.4	-14.0	·	1.7	0.00709	0.00491	0.0283	?	0.0175	0.00948
C/C(=N\NC(=O)c1ccc(Cl)c(Cl)c1)c1ccc(Br)s1	7.5	7.17*	-10.3	-1.8	·	0.5	0.00755	0.00897*	0.0359	0.0225*	0.0253*	0.0169*
CCCOc1ccc(CN(CCC#N)C(=S)NC(=O)c2ccccc2)cc1	0.3	80.1*	-4.3	3.2	2.5	-0.1	0.0554*	0.108*	0.074*	0.103*	0.111*	0.0553*
Cc1cc(C(=O)COC(=O)CCc2nc3ccccc3s2)c(C)n1C	-4.0	-3.2*	-5.1	2.4	·	1.6	0.00691	?	0.0228*	0.0063	0.0156*	0.00883
Cc1[nH]n(-c2ccccc2)c(=O)c1/C=N/N1C(=O)c2cccc3cccc(c23)C1=O	-0.1	24.5*	-1.3	-8.0	0.219	-0.1	?	0.0198*	0.045*	0.0169*	0.0322*	0.0166*
CNc1nc(-c2ccc3c(c2)CCN3C(=O)c2ccccc2F)cs1	-1.2	-4.26*	-6.3	-12.6	0.266	-0.1	0.009	0.00654	0.0348	0.00363	0.0188	0.0112
O=C(NC(=S)NN1CCCCC1c1cccnc1)c1ccc(Br)cc1 (centres undefined)	3.2	65*	·	-4.3	·	·	0.0333*	0.0994*	0.0461*	0.0398*	0.0665*	0.02*
O=C(CCn1c(=O)oc2ccccc21)N1CCc2ccccc21	3.3	·	-6.1	1.5	0.984	-0.2	0.00771	0.00651	0.0275	0.0068	?	0.00954
Cc1nn(Cc2ccccc2)c(C)c1NC(=O)CCC(=O)O	0.8	1.77	4.5	-4.3	0.579	0.1	·	·	·	·	·	·
O=C(NCCc1c[nH]c2ccccc12)c1cc(S(=O)(=O)N2CCCCC2)ccc1N1CCOCC1	-2.6	·	7.7	-3.1	0.687	1.9	0.00587	0.00457	?	0.00694	0.0153*	0.0116
O=C(Cn1nnc(-c2ccccc2)n1)N/N=C/c1cccc([N+](=O)[O-])c1O	2.6	-1.2	-2.2	-6.3	-0.536	-0.4	·	·	·	·	·	·
Cc1ccc(C(C#N)c2ccc3c(C(F)(F)F)cc(C(F)(F)F)nc3n2)cc1 (centres undefined)	6.9	13.4*	-10.6	-35.2	·	1.3	0.0216*	0.0646*	?	0.0165*	0.0329*	0.0161*
COc1ccc(/C(O)=C/Sc2nnc(Cc3ccccc3)o2)cc1	-1.8	-4.93*	1.3	-17.8	-2.2	0.0	0.00627	0.00531	0.0246*	0.00653	0.0132*	?
O=C(NNc1nc(-c2ccccc2)cs1)c1ccco1	-2.5	-6.16*	6.6	-4.5	0.0566	-0.2	?	?	0.019*	?	0.0123*	0.0104
O=C(COc1ccc(F)cc1)N1CCc2ccccc2C1	-2.5	-0.292	6.9	-0.8	-0.0635	5.4	·	·	·	·	·	·
